Measurements published in ChEMBL document CHEMBL3769358, “Arylboronic acids as dual-action FAAH and TRPV1 ligands” (Bioorg Med Chem Lett, 2016).
pEC50, pIC50: −log10 of the molar value.

How the values were obtained:
[1] = target: T1, Transient receptor potential cation channel subfamily V member 1 (Homo sapiens, UniProt Q8NER1); assay: Antagonist activity at recombinant human TRPV1 channel expressed in HEK293 cells assessed as inhibition of capsiacin-induced Ca2+ flux preincubated for 5 mins followed by capsiacin challenge by Fluo-4-AM dye based spectrofluorimetry; assay type: cell-based
Method in brief: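 Fluo-4-loaded HEK293 cells stably expressing human TRPV1, in Tyrode's buffer pH 7.4, read at 25 °C (ex 488/em 516 nm). Test compound added to the cuvette 5 min before 0.1 µM capsaicin. IC50 taken as half-maximal inhibition of capsaicin-induced [Ca2+]i rise, calculated in GraphPad; mean of n = 4.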

[2] = target: T1, Transient receptor potential cation channel subfamily V member 1; assay: Agonist activity at recombinant human TRPV1 channel expressed in HEK293 cells assessed as increase in intracellular Ca2+ concentration by Fluo-4-AM dye based spectrofluorimetry relative to ionomycin; assay type: cell-based
Method in brief: (§1)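 HEK293 cells stably expressing human TRPV1, grown in MEM with non-essential amino acids, 10% FBS and 2 mM glutamine at 37 °C, 5% CO2. Cells loaded 1 h at room temperature with Fluo-4-AM (4 µM), washed into Tyrode's buffer pH 7.4, about 100,000 cells per stirred cuvette. Fluorescence (ex 488/em 516 nm) read at 25 °C. Efficacy normalised to 4 µM ionomycin, with wild-type HEK293 response subtracted when significant. EC50 from GraphPad; n = 4.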

[3] = target: T2, Fatty-acid amide hydrolase 1 (Rattus norvegicus, UniProt P97612); assay: Inhibition of rat brain FAAH assessed as hydrolysis of [14C]AEA to [14C]Ethanolamine incubated for 30 mins by scintillation counting method
T2 sequence (P97612 whole entry): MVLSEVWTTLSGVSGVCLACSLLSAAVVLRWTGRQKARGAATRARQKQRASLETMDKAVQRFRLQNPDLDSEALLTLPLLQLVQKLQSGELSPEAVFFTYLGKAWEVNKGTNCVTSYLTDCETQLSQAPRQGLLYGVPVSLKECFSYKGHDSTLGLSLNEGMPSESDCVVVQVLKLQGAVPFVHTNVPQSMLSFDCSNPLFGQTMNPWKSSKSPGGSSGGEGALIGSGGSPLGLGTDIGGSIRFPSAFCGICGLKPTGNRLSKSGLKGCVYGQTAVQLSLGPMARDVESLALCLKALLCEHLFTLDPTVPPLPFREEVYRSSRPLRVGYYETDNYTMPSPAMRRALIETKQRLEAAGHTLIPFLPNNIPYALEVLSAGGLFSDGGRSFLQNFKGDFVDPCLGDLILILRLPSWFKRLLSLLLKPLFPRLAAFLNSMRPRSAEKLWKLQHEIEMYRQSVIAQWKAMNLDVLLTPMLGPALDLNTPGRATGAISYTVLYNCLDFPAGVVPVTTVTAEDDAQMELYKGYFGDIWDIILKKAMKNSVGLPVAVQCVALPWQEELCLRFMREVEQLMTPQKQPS

[4] = target: T1, Transient receptor potential cation channel subfamily V member 1; assay: Agonist activity at recombinant human TRPV1 channel expressed in HEK293 cells assessed as increase in intracellular Ca2+ concentration by Fluo-4-AM dye based spectrofluorimetry; assay type: cell-based; method in brief: as §1
[5] = target: T1, Transient receptor potential cation channel subfamily V member 1; assay: Antagonist activity at recombinant human TRPV1 channel expressed in HEK293 cells assessed as inhibition of capsiacin-induced Ca2+ flux by Fluo-4 dye based spectrofluorimetry assay

T1 sequence (Q8NER1 whole entry): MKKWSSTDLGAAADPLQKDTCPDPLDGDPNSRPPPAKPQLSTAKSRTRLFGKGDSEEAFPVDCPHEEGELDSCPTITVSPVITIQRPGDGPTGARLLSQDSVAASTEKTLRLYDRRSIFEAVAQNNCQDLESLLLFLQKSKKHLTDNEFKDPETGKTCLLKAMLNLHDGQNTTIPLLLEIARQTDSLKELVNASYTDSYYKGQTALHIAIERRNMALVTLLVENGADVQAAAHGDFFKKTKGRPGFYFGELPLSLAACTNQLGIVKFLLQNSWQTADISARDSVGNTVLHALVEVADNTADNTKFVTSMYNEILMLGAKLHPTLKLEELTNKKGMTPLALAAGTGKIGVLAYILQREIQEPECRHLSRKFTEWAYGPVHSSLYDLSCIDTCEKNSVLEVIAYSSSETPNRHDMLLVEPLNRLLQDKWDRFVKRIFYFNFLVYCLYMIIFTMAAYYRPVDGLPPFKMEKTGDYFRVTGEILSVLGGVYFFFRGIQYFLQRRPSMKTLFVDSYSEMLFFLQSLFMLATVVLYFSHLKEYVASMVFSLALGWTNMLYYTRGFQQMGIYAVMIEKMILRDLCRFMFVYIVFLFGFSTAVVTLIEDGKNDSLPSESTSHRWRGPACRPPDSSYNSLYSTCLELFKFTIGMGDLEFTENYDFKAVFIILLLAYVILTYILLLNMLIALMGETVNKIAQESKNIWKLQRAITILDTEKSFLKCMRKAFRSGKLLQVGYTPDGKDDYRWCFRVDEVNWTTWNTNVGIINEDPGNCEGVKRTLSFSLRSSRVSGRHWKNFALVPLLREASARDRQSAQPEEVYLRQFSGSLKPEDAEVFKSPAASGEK

SMILES | pIC50 [1] | Efficacy [2] | pIC50 [3] | pEC50 [4] | pIC50 [5]
O=C(CCCCCc1ccccc1)Nc1ccc(B(O)O)cc1 | < 5.00 | < 10% | 6.24 | – | –
COc1cc(CNC(=O)CCCCCCCc2ccccc2)ccc1B(O)O | 7.47 | 62.5% | 5.75 | 7.29 | –
O=C(NCCCCCc1ccccc1)c1ccc(B(O)O)cc1 | < 5.00 | < 10% | 6.74 | – | –
O=C(Cc1ccc(O)cc1)NCCCCCCCc1ccccc1 | 6.59 | 64.7% | – | 6.77 | –
O=C(Cc1ccc(B(O)O)cc1)NCc1ccc(-c2ccccc2)cc1 | 5.26 | 27.4% | 6.55 | 6.51 | –
COc1cc(CNC(=O)Nc2ccc(C(C)(C)C)cc2)ccc1B(O)O | 5.09 | < 10% | 5.37 | – | –
CC(C)(C)c1ccc(NC(=O)NCc2ccc(B(O)O)cc2)cc1 | 5.38 | < 10% | 5.70 | – | –
O=C(NCc1ccc(B(O)O)cc1)c1ccc(-c2ccccc2)cc1 | 5.15 | 22% | 6.48 | 5.37 | –
CC(C)(C)c1ccc(NC(=O)c2ccc(B(O)O)cc2)cc1 | 6.12 | < 10% | 5.26 | – | –
O=C(Nc1ccc(-c2ccccc2)cc1)c1ccc(B(O)O)cc1 | < 5.00 | 12.5% | 6.82 | 5.40 | –
CCCCCCCCCc1ccc(B(O)O)cc1 | < 5.00 | < 10% | 5.53 | – | –
CCCCC/C=C\C/C=C\C/C=C\C/C=C\CCCC(=O)NCCc1c[nH]c2ccc(O)cc12 | – | < 10% | – | – | –
OB(O)c1ccc(-c2ccccc2)cc1 [BIPHENYLBORONIC ACID] | < 5.00 | < 10% | 6.10 | – | –
O=C(Cc1ccc(B(O)O)cc1)NCCCCc1ccccc1 | 5.66 | 44.9% | 5.93 | 5.70 | –
O=C(NCc1ccccc1)c1ccc(B(O)O)cc1 | < 5.00 | < 10% | 5.54 | – | –
O=C(Cc1ccc(-c2ccccc2)cc1)Nc1ccc(B(O)O)cc1 | < 5.00 | < 10% | < 5.00 | – | –
O=C(/C=C/c1ccc(Cl)cc1)Nc1cccc(B(O)O)c1 | 7.39 | < 10% | < 5.00 | – | –
O=C(CCCCCc1ccccc1)NCc1ccc(B(O)O)cc1 | 5.54 | 41.1% | 5.97 | 5.82 | –
O=C(Cc1ccccc1)NCCCCCCCc1ccccc1 | 5.92 | 54.6% | < 5.00 | 6.18 | –

SMILES | pIC50 [1] | Efficacy [2] | pIC50 [3] | pEC50 [4] | pIC50 [5]
O=C(NCc1ccc(-c2ccccc2)cc1)c1ccc(B(O)O)cc1 | < 5.00 | < 10% | 5.73 | – | –
O=C(CCCCCCCc1ccccc1)Nc1ccc(B(O)O)cc1 | < 5.00 | < 10% | 6.41 | – | –
COc1cccc(NC(=O)/C=C/c2ccc(Cl)cc2)c1 | 6.72 | < 10% | < 5.00 | – | 6.57
CC(C)(C)c1ccc(NC(=O)Cc2ccc(B(O)O)cc2)cc1 | < 5.00 | < 10% | < 5.00 | – | –
O=C(Oc1ccc(C(F)(F)F)cc1)N1CCN(c2ncccc2C(F)(F)F)CC1 | – | < 10% | – | – | –
CCCCCCCC/C=C\CCCCCCCC(=O)NCc1ccc(B(O)O)cc1 | 7.33 | 42.2% | < 5.00 | 7.66 | –
O=C(NCCCCc1ccccc1)c1ccc(B(O)O)cc1 | < 5.00 | < 10% | 6.24 | – | –
O=C(CCCCCCCc1ccccc1)NCc1ccc(B(O)O)cc1 | 6.30 | 54.7% | 6.33 | 6.00 | –
O=C(/C=C/c1ccc(Cl)cc1)Nc1ccc(B(O)O)cc1 | 5.86 | < 10% | 6.25 | – | –
CCCCCCCC/C=C\CCCCCCCC(=O)NCc1ccc(B(O)O)c(OC)c1 | 7.49 | 49.2% | < 5.00 | 7.70 | –
CC(C)(C)c1ccc(NC(=O)Nc2ccc(B(O)O)cc2)cc1 | 5.71 | < 10% | < 5.00 | – | –
CC(C)(C)c1ccc(C(=O)Nc2ccc(B(O)O)cc2)cc1 | 6.11 | 39.3% | < 5.00 | 6.28 | –
O=C(CCc1ccccc1)NCc1ccc(B(O)O)cc1 | 6.64 | 60.2% | < 5.00 | 6.49 | –
COc1cc(CNC(=O)CCCCCc2ccccc2)ccc1B(O)O | 5.82 | 59.3% | 5.88 | 5.84 | –
O=C(Cc1ccc(B(O)O)cc1)NCCCCCc1ccccc1 | 5.60 | 62.8% | 6.20 | 5.65 | –
O=C(Cc1ccc(B(O)O)cc1)NCc1ccccc1 | < 5.00 | < 10% | < 5.00 | – | –
O=C(/C=C/c1ccc(Cl)cc1)NCc1ccc(B(O)O)cc1 | < 5.00 | < 10% | 5.82 | – | –
O=C(Cc1ccc(B(O)O)cc1)NCCCCCCCc1ccccc1 | 6.43 | 52.5% | 6.60 | 6.43 | –
O=C(NCCc1ccc(O)cc1)c1ccc(B(O)O)cc1 | < 5.00 | < 10% | < 5.00 | – | –
